Here are results for one compound from ChEMBL document CHEMBL4422671, “New Quinolylnitrones for Stroke Therapy: Antioxidant and Neuroprotective ( Z)- N- tert-Butyl-1-(2-chloro-6-methoxyquinolin-3-yl)methanimine Oxide as a New Lead-Compound for Ischemic Stroke Treatment” (J Med Chem, 2019).

The subject of test [1] is Mus musculus. Briefly: Neuroprotective activity in C57BL/6 mouse model of ischemia-induced cerebral ischemia model assessed as reduction in apoptosis in hippocampal CA1 region at 40 mg/kg, ip administered at onset of reperfusion period and measured at 5 days reperfusion post ischemia by TUNNEL assay relative to control. The test is classed as functional, organism-based.

Test [2] in a line: Antioxidant activity assessed as DPPH free radical scavenging activity at 0.1 mM measured after 20 to 60 mins. Format: functional. The method, boiled down:
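DPPH 0.1 mM in absolute ethanol with compound at 0.1 mM final (from DMSO). Absorbance at 517 nm recorded after 20 and 60 min at rt. NDGA as standard.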

Test [3] is described as follows: Antiinflammatory activity assessed as NO release at 100 uM after 60 mins in presence of L-cysteine by Griess reagent-based relative to control. Format: functional. An outline of the steps:
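NO-release test: compound at 100 μM final (from DMSO) in 50 mM phosphate buffer pH 7.4 containing 1 mM L-cysteine, 60 min at 37 °C. Reaction mixture then treated with Griess reagent, left 10 min at rt, absorbance read at 540 nm. Sodium nitroprusside as standard. Mean of three to four determinations.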

A short description of test [4]: Antioxidant activity assessed as hydroxyl radical scavenging activity at 0.1 mM measured after 30 mins. Format: functional. The method, boiled down: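 Hydroxyl radicals from Fe3+/ascorbic acid: EDTA 0.1 mM, Fe3+ 167 μM, DMSO 33 mM, compound 0.1 mM and ascorbic acid 10 mM in 50 mM phosphate buffer pH 7.4. Incubated 37 °C for 30 min, stopped with 17% w/v TCA. Read-out is inhibition of formaldehyde formation, given as % scavenging. Trolox as reference.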

The subject of test [5] is Mus musculus. The test can be described thus: Neuroprotective activity in C57BL/6 mouse model of ischemia-induced cerebral ischemia model assessed as reduction in apoptosis in cortical region at 40 mg/kg, ip administered at onset of reperfusion period and measured at 5 days reperfusion post ischemia by TUNNEL assay relative to control. The test is classed as functional, organism-based.

The nature of test [6]: Antioxidant activity assessed as inhibition of linoleic acid peroxidation activity at 10 uL. Format: functional. The method, boiled down: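 AAPH-initiated peroxidation of sodium linoleate dispersion (16 mM, 10 μL) in 0.05 M phosphate buffer pH 7.4 at 37 °C under air. Initiator was 50 μL of 40 mM AAPH, with 10 μL compound added. Conjugated diene hydroperoxide followed at 234 nm. Trolox as reference.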

In test [7] the test system is Mus musculus. Briefly: Neuroprotective activity in C57BL/6 mouse model of ischemia-induced cerebral ischemia model assessed reduction in neurodeficit score at 40 mg/kg, ip administered at onset of reperfusion period and measured at 5 days reperfusion post ischemia. The test is classed as functional, organism-based.
The nature of test [8]: Antioxidant activity assessed as ABTS radical cation scavenging activity by measuring trolox equivalents at 10 uL after 1 min. Format: functional. An outline of the steps: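 ABTS radical cation made from 2 mM aqueous ABTS plus 0.17 mM potassium persulfate in 20 mM phosphate buffer pH 7.4, kept 12–16 h dark at rt. Diluted with ethanol to A734 0.70, then mixed with 10 μL compound from 10 mM stock. Absorbance read at rt 1 min after mixing. Trolox as standard.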

A short description of test [9]: Neuroprotective activity against oxygen-glucose deprivation-induced cell death in Sprague-Dawley rat primary neuronal cells assessed as cell viability at 250 uM treated at onset of recovery period and measured at 24 hrs of recovery by MTT assay relative to control. Format: functional. Conditions: Primary neuron, read-out: Activity. An outline of the steps: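 Rat cortical neurons from E16–17 Sprague-Dawley embryos, used at 6–7 days in serum-free medium. OGD: glucose-free medium bubbled with 95% N2/5% CO2, <0.1% O2, 6.5% CO2, 37 °C, 4 h. Compound added at start of 24 h normoxic recovery. Viability by MTT (0.2 mg/mL, 1.5 h), lysis with HCl/SDS, read at 595/690 nm, relative to 100% control. Four to eight culture batches, each in quadruplicate.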
In general terms: Tetrazolium dyes change colour on reduction, which living cells bring about.

In test [10] the test system is Mus musculus. Briefly: Neuroprotective activity in C57BL/6 mouse model of ischemia-induced cerebral ischemia model assessed reduction in neuronal cell death in cortical region at 40 mg/kg, ip administered at onset of reperfusion period and measured at 5 days reperfusion post ischemia by Fluoro-Jade-staining assay based relative to control. The test is classed as functional, organism-based.

The target of test [11] is Lipoxygenase (Glycine max, UniProt Q39829). The test can be described thus: Inhibition of soybean lipoxygenase using sodium linoleate as substrate by UV-based analysis. The method, boiled down: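 Soybean lipoxygenase (enzyme 1/9 ×10⁻⁴ w/v in saline) incubated at rt with 0.1 mM sodium linoleate and compound in DMSO, at several concentrations from 1 to 100 µM diluted from 10 mM stock. Conversion to 13-hydroperoxylinoleic acid recorded at 234 nm; IC50 derived. NDGA as reference inhibitor.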

The test system of test [12] is Mus musculus. The test can be described thus: Neuroprotective activity in C57BL/6 mouse model of ischemia-induced cerebral ischemia model assessed reduction in neuronal cell death in hippocampal CA1 region at 40 mg/kg, ip administered at onset of reperfusion period and measured at 5 days reperfusion post ischemia by Fluoro-Jade-staining assay based relative to control. Format: functional, organism-based.

The test system of test [13] is Mus musculus. Briefly: Neuroprotective activity in C57BL/6 mouse model of transient middle cerebral artery occlusion-induced ttransient focal cerebral ischemia assessed decrease in motor deficit by measuring improvement in grip strength at 40 mg/kg, ip measured after 48 hrs post dose by grip strength Test. The test is classed as functional. Details: scale not given: the % may be the effect or the level left.

A short description of test [14]: Antioxidant activity assessed as superoxide anion scavenging activity at 0.1 mM pH 7.4 after 10 mins by NBT assay. The test is classed as functional. The method, boiled down: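 Superoxide generated by xanthine/xanthine oxidase (0.07 U/mL) in 0.1 M phosphate buffer pH 7.4 containing NBT and compound at 0.1 mM final. After 10 min at rt, absorbance read at 560 nm. Caffeic acid as standard.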

Test [15] has as its system Mus musculus. Briefly: Neuroprotective activity in C57BL/6 mouse model of transient middle cerebral artery occlusion-induced ttransient focal cerebral ischemia assessed decrease in size of ischemic lesion at 40 mg/kg, ip measured after 48 hrs post dose relative to control. Format: functional, organism-based.

Activity calls are given as the source filed them. The rule behind the calls is not given here.

For the compound `CC(C)(C)/[N+]([O-])=C/c1ccc(S(=O)(=O)[O-])cc1S(=O)(=O)[O-].[Na+].[Na+]`, the outcome in test [1], in test [2], in test [5], in test [6], in test [8] and in test [10] was inactive. The outcome in test [12], in test [14] and in test [15] was inactive. Also, the Activity was 1% in test [3], 94% in test [4] and 20.7% in [13]. The result in test [7] was Active. Besides, the viability at 250 µM in test [9] was determined as 52.9%. Besides, the IC50 (in general, the concentration that gives 50% inhibition) in [11] came out at 57.5 µM.
